# Results as given in paper PMC5771863 (Anesthesiology, 2018).
# Columns and labels:
# Assay type in all cases: cell-based
# [1] = target: T1, α1β3F293Cγ2L GABAA receptors (Homo sapiens, UniProt P14867+P28472, F318C); settings: control modification conditions
# [2] = target: β3 subunits with Y284C mutations co-expressed with α1 and γ2L (Homo sapiens, UniProt P14867+P28472, Y309C); assay: GABA-activated currents, two-electrode voltage clamp in Xenopus oocytes; settings: β3Y284C co-expressed with α1 and γ2L in Xenopus oocytes
# How it was run: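 Human α1 and γ2L were co-expressed with mutant β3 from mRNA (1:1:5, ~50 ng per oocyte) over 48 to 72 hours at 17 °C in ND96. […] A current of ≥ 0.5 μA was required for further experiments.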
# [3] = target: α1β3E298Cγ2L GABAA receptors (Homo sapiens, UniProt P14867+P28472, E323C); assay: Functional effect of pCMBS exposure
# [4] = target: T1, α1β3F293Cγ2L GABAA receptors; assay: Functional effect of pCMBS exposure
# [5] = target: α1β3γ2L GABAA receptors (wild-type) (Homo sapiens, UniProt P14867+P28472); assay: Functional effect of pCMBS exposure
# [6] = target: T2, α1β3F301Cγ2L GABAA receptors (Homo sapiens, UniProt P14867+P28472, F326C); assay: Functional effect of pCMBS exposure
# [7] = target: α1β3M286Cγ2L GABAA receptors (Homo sapiens, UniProt P14867+P28472, M311C); assay: Functional effect of pCMBS exposure
# [8] = target: α1β3M283Cγ2L GABAA receptors (Homo sapiens, UniProt P14867+P28472, M308C); assay: Functional effect of pCMBS exposure
# [9] = target: α1β3F289Cγ2L GABAA receptors (Homo sapiens, UniProt P14867+P28472, F314C); assay: Functional effect of pCMBS exposure
# [10] = target: α1β3T266Cγ2L GABAA receptors (Homo sapiens, UniProt P14867+P28472, T291C); assay: Functional effect of pCMBS exposure
# [11] = target: α1β3T262Cγ2L GABAA receptors (Homo sapiens, UniProt P14867+P28472, T287C); assay: Functional effect of pCMBS exposure
# [12] = target: T3, α1β3L297Cγ2L GABAA receptors (Homo sapiens, UniProt P14867+P28472, L322C); assay: Functional effect of pCMBS exposure
# [13] = target: α1β3G287Cγ2L GABAA receptors (Homo sapiens, UniProt P14867+P28472, G312C); assay: Functional effect of pCMBS exposure
# [14] = target: T4, α1β3V290Cγ2L GABAA receptors (Homo sapiens, UniProt P14867+P28472, V315C); assay: Functional effect of pCMBS exposure
# [15] = target: T3, α1β3L297Cγ2L GABAA receptors; assay: Substituted cysteine modification-protection; settings: pCMBS + maximal GABA
# [16] = target: α1T237Cβ3γ2L GABAA receptors (Homo sapiens, UniProt P14867+P28472, T264C); assay: Substituted cysteine modification-protection; settings: 10 μM ALX, 10 μM ETO
# [17] = target: T2, α1β3F301Cγ2L GABAA receptors; assay: Substituted cysteine modification-protection; settings: pCMBS + maximal GABA, 10 to 20 μM ALX, 10 to 20 μM ETO
# [18] = target: T1, α1β3F293Cγ2L GABAA receptors; assay: Substituted cysteine modification-protection; settings: pCMBS + maximal GABA, initial concentrations, 10 μM ALX
# [19] = target: wild-type α1β3γ2L GABAA receptors (Homo sapiens, UniProt P14867+P28472); settings: […] ETO, 5 μM PRO, […] ALX (2 x EC50 tadpole LoRR)
# [20] = target: GABAA receptors with α1Q242C mutation (Homo sapiens, UniProt P14867+P28472, Q269C); assay: Receptor sensitivity to anesthetics; settings: authors' unpublished data
# [21] = target: T4, α1β3V290Cγ2L GABAA receptors
# [22] = low concentrations of anesthetics
# T3 sequence (P14867 28-456): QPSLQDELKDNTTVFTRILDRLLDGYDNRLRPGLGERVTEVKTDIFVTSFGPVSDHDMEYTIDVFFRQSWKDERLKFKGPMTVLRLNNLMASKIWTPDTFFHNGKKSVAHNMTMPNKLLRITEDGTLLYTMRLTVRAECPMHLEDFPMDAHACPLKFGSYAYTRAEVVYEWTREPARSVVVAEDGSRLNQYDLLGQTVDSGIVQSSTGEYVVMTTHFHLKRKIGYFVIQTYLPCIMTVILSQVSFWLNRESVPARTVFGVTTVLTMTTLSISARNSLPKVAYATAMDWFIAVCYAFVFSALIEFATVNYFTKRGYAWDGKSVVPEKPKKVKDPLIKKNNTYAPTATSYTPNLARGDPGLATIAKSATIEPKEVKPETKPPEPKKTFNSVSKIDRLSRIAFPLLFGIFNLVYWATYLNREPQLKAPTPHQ
# T3 sequence (P28472 26-473 L322C): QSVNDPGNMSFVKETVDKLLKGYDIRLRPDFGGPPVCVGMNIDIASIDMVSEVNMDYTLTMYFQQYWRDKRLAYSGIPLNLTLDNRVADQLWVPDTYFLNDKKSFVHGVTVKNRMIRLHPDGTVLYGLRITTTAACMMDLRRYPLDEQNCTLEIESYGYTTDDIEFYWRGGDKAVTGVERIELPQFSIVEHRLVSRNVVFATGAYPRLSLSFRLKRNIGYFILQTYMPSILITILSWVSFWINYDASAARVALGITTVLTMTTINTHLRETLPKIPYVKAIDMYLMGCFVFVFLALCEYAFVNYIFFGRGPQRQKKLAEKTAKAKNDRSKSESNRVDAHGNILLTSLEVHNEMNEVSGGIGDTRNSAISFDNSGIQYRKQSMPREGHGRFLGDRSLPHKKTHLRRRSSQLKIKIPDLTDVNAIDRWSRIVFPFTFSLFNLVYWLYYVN
# T3 sequence (P18507 40-475 partner): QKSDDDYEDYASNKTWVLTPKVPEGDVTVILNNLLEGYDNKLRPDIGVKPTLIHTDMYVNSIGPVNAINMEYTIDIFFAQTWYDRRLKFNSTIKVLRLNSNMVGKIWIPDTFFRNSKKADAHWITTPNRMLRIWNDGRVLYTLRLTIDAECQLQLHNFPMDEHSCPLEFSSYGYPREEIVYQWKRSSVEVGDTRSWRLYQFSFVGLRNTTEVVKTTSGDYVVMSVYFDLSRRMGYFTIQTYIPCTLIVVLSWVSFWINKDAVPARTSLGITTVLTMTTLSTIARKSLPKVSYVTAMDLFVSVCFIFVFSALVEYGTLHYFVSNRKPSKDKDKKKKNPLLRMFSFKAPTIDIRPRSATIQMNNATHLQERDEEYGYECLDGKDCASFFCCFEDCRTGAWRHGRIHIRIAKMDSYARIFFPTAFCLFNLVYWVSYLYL
# T1 sequence (P14867 28-456): as the sequence (P14867 28-456) above
# T1 sequence (P28472 26-473 F318C): as the sequence (P28472 26-473 L322C) above, with F293C, C297L counted along it
# T1 sequence (P18507 40-475 partner): as the sequence (P18507 40-475 partner) above
# T2 sequence (P14867 28-456): as the sequence (P14867 28-456) above
# T2 sequence (P28472 26-473 F326C): as the sequence (P28472 26-473 L322C) above, with C297L, F301C counted along it
# T2 sequence (P18507 40-475 partner): as the sequence (P18507 40-475 partner) above
compound,measurement,setting,value
"NCCCC(=O)O [GABA, γ-Aminobutyric acid]",fraction of receptors activated by maximal GABA,[1],about 16%
same,GABA-activated currents,[2],No GABA-activated currents were detected
"O=S(=O)([O-])c1cc[c]([Hg][Cl])cc1.[Na+] [pCMBS, Para-chloromercuribenzenesulfonic acid sodium salt]",Maximal Effect of pCMBS Modification (range): ↑ lo/hi GABA response,[3],↑ lo/hi GABA response (3.5 to 5.5-fold)
same,Maximal Effect of pCMBS Modification (range): ↑ lo/hi GABA response,[4],↑ lo/hi GABA response (2.6 to 4.3-fold)
same,Maximal Effect of pCMBS Modification (range),[5],No effect
same,effect of pCMBS exposure on receptor function,[5]; pCMBS at 1 mM for 60 s,unaffected
same,Maximal Effect of pCMBS Modification (range): ↑ lo/hi GABA response,[6],↑ lo/hi GABA response (3.8 to 4.9-fold)
same,Maximal Effect of pCMBS Modification (range): ↑ lo/hi GABA response,[7],↑ lo/hi GABA response (5.8 to 7.8-fold)
same,Maximal Effect of pCMBS Modification (range),[8],No effect
same,Maximal Effect of pCMBS Modification (range): ↑ lo/hi GABA response,[9],↑ lo/hi GABA response (2.8 to 4.0-fold)
same,Maximal Effect of pCMBS Modification (range): ↑ lo/hi GABA response,[10],↑ lo/hi GABA response (10 to 13-fold)
same,Maximal Effect of pCMBS Modification (range): Reduce max current,[11],Reduce max current (95–99%)
same,effect of pCMBS exposure on activation by GABA,[11]; low and high GABA,similarly reduced activation by both low and high GABA
same,Maximal Effect of pCMBS Modification (range): ↑ lo/hi GABA response,[12],↑ lo/hi GABA response (5.5 to 7.2-fold)
same,Maximal Effect of pCMBS Modification (range): ↑ lo/hi GABA response,[13],↑ lo/hi GABA response (2.3 to 3.5-fold)
same,Maximal Effect of pCMBS Modification (range): ↑ lo/hi GABA response,[14],↑ lo/hi GABA response (2.3 to 3.1-fold)
"CCOC(=O)c1cncn1[C@H](C)c1ccccc1 [ETO, R-Etomidate]",effect on apparent rate of pCMBS modification,[15]; 50 μM ALX vs. 50 μM ETO,"inhibition by ALX, but not ETO"
same,effect on apparent rate of pCMBS modification,[15]; [22],unaffected
same,effect on pCMBS modification rates,[16],inhibited modification
same,effect on apparent rate of pCMBS modification,[17],unaffected
same,effect on apparent rate of pCMBS modification,[18],accelerated
same,enhancement of gating of receptors activated with EC5 GABA,[19],similarly enhance
same,receptor sensitivity to anesthetic,[20],"insensitivity to ALX, but not to ETO"
"CC(C)c1cccc(C(C)C)c1O [PRO, 2,6-diisopropylphenol]",effect on apparent rate of pCMBS modification,[15]; [22],unaffected
same,effect on apparent rate of pCMBS modification,[18],accelerated
same,enhancement of gating of receptors activated with EC5 GABA,[19],similarly enhance
"C=CCC1(c2cccc(C3(C(F)(F)F)N=N3)c2)C(=O)NC(=O)N(C)C1=O (stereo not drawn) [mTFD-MPAB, R-allyl-m-trifluoromethyl-mephobarbital]",effect on apparent rate of pCMBS modification,[21],unaffected
